Laboratory results as given in ChEMBL document CHEMBL1144181, “Achiral oligoamines as versatile tool for the development of aspartic protease inhibitors” (Bioorg Med Chem, 2008).

How the values were obtained:
Renin = target: T1, Renin (Homo sapiens, UniProt P00797); assay: Inhibition of recombinant renin by fluorescence technique
T1 sequence (P00797 whole entry): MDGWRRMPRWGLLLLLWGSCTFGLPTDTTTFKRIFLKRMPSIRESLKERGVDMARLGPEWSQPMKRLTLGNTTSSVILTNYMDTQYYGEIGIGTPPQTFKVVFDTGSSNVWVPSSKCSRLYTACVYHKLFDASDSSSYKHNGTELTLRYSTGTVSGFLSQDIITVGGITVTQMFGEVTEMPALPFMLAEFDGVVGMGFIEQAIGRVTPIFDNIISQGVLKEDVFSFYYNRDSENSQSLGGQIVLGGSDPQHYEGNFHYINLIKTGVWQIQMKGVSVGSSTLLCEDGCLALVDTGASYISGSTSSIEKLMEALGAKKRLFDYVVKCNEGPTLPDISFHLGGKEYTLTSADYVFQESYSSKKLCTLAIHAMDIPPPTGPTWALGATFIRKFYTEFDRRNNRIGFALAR

[1] = Inhibition of pig pepsin by fluorescence technique; design: species or system Sus scrofa
Protease = Protease (Human immunodeficiency virus 1, UniProt Q9YQ12); assay: Inhibition of recombinant HIV1 protease expressed in Escherichia coli by fluorescence technique
[2] = Inhibition of Plasmodium recombinant plasmepsin-4 expressed in Escherichia coli by fluorescence technique
In short: (§1)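 The recombinant enzyme was expressed in E. coli and purified. It was assayed at room temperature in 100 mM NaAc, pH 4.5, with 1 mg/mL BSA and 4% final DMSO. The substrate was Abz-Thr-Ile-Nle-(p-NO2-Phe)-Gln-Arg-NH2, read by fluorescence increase (ex 337, em 410 nm). IC50 came from nonlinear regression of vi/v0 versus inhibitor concentration, and Ki = IC50/[1+(S/Km)].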

Beta-secretase 1 = Beta-secretase 1 (Homo sapiens, UniProt P56817); assay: Inhibition of recombinant beta secretase 1 by fluorescence technique
[3] = Inhibition of Plasmodium recombinant plasmepsin-2 expressed in Escherichia coli by fluorescence technique; in short: as §1

Sequence of Protease (Q9YQ12 whole entry): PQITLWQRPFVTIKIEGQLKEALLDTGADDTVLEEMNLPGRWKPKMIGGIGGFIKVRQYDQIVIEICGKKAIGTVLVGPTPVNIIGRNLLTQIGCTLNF
Sequence of Beta-secretase 1 (P56817 whole entry): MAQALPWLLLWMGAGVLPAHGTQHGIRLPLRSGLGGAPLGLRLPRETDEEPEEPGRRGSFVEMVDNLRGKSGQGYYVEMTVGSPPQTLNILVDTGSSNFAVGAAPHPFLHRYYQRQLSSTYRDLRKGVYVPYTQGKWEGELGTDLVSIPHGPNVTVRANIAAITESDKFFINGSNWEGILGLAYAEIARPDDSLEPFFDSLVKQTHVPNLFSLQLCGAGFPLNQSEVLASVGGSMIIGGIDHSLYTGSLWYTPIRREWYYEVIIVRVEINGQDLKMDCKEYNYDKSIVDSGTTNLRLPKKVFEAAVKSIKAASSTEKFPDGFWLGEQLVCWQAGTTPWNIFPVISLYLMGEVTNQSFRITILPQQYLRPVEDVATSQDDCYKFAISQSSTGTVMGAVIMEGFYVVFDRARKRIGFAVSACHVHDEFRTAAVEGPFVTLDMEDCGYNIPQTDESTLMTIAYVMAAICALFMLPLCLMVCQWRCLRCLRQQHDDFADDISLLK

SMILES | IC50 (Renin) [µM] | IC50 [1] [µM] | IC50 (Protease) [µM] | Ki [2] [µM] | IC50 (Beta-secretase 1) [µM] | Ki [3] [µM] | Ki (Renin) [µM] | Ki (Beta-secretase 1) [µM] | Ki [1] [µM] | Ki (Protease) [µM]
O=C(Cc1ccccc1)N(CCCNCCN(Cc1ccccc1)C(=O)Cc1ccccc1)Cc1ccccc1 | > 250 | > 250 | > 250 | 56 | > 250 | 63 |  |  |  | 
O=C(Cc1ccccc1)N(CCNCCN(Cc1ccccc1)C(=O)Cc1ccccc1)Cc1ccccc1 |  | > 250 | > 250 | 98 | > 250 | 91 | 5.7 |  |  | 
O=S(=O)(c1ccccc1)N(CCCNCCCN(Cc1ccccc1)S(=O)(=O)c1ccccc1)Cc1ccccc1 | > 250 | > 250 | > 250 | 42 |  | 21 |  | 150 |  | 
O=C(Cc1ccccc1)N(CCCNCCCN(Cc1ccccc1)C(=O)Cc1ccccc1)Cc1ccccc1 |  | > 250 | > 250 | 170 | > 250 | 120 | 16 |  |  | 
Nc1ccc(S(=O)(=O)N(CCCNCCCN(Cc2ccccc2)S(=O)(=O)c2ccc(N)cc2)Cc2ccccc2)cc1 | > 250 |  | > 250 | 20 |  | 2.8 |  | 64 | 4 | 
CC(C)CN(C[C@@H](O)[C@H](Cc1ccccc1)NC(=O)O[C@H]1CCOC1)S(=O)(=O)c1ccc(N)cc1 |  |  |  |  |  |  |  |  |  | 0.9
Nc1ccc(S(=O)(=O)N(CCCNCCN(Cc2ccccc2)S(=O)(=O)c2ccc(N)cc2)Cc2ccccc2)cc1 | > 250 | > 250 | > 250 | 7.5 | > 250 | 22 |  |  |  | 
O=S(=O)(c1ccccc1)N(CCCNCCN(Cc1ccccc1)S(=O)(=O)c1ccccc1)Cc1ccccc1 | > 250 |  |  | 17 | > 250 | 18 |  |  | 15 | 14
CC(C)CN(CCNCCN(CC(C)C)S(=O)(=O)c1ccc(N)cc1)S(=O)(=O)c1ccc(N)cc1 | > 250 |  |  | 56 | > 250 | 6.8 |  |  | 4.8 | 
O=S(=O)(c1ccccc1)N(CCNCCN(Cc1ccccc1)S(=O)(=O)c1ccccc1)Cc1ccccc1 | > 250 |  |  | 36 | > 250 | 7 |  |  | 5.7 | 3.8
CC(C)CN(CCNCCN(CC(C)C)S(=O)(=O)c1ccccc1)S(=O)(=O)c1ccccc1 | > 250 |  |  | 87 | > 250 | 23 |  |  | 4.5 | 10
Nc1ccc(S(=O)(=O)N(CCNCCN(Cc2ccccc2)S(=O)(=O)c2ccc(N)cc2)Cc2ccccc2)cc1 | > 250 |  |  | 7.5 | > 250 | 4.2 |  |  | 3.9 | 
